Measurements collected from several papers.
Each line is one published result; the experiments were not run side by side.
Target: Membrane-associated tyrosine- and threonine-specific cdc2-inhibitory kinase (PKMYT1, Homo sapiens, UniProt Q99640)
Residues used in one study (Q99640 1-499): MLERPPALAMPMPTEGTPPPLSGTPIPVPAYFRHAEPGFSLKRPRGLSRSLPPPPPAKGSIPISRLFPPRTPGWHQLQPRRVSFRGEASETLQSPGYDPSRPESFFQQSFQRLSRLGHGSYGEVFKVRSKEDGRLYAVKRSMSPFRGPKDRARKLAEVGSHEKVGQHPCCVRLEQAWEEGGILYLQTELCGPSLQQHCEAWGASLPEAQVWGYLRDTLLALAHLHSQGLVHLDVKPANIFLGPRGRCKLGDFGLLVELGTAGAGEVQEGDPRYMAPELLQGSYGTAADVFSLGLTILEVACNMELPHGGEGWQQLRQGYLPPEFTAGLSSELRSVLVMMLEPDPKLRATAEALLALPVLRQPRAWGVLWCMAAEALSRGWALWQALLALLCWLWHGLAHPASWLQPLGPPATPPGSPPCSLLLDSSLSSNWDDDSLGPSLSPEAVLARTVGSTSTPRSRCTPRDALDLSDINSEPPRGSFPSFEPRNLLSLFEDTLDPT

Structure (SMILES) | effect on | mode | technique | tested at | measurement | result
C[C@H](NC(=O)c1cnc2n1[C@](C)(Cc1ccc(C#N)cc1)C(=O)N2c1cc(Cl)c(F)c(Cl)c1)C(=O)NC1(c2ccccn2)CC1 | cell-free assay |  | competition with immobilised ligand | 1 µM | remaining binding | 79%
O=C(Nc1cnn(-c2csc(C(=O)NC3COC3)c2)c1)Nc1c(F)cccc1Cl | enzyme activity | inhibitor |  | 5 µM | remaining activity | 89.6%
CNCc1ccccc1-c1csc([C@H](C)Nc2nc(C)nc3cc(OC)c(OC)cc23)c1 | cell-free assay |  | competition with immobilised ligand | 1 µM | remaining binding | 100%
C=CCn1c(=O)c2cnc(Nc3ccc(N4CCN(C)CC4)cc3)nc2n1-c1cccc(C(C)(C)O)n1 | thermal stability |  | DSF | 100 µM | ΔTm | 3 °C
CC(C)(C)c1nc(-c2cccc(NS(=O)(=O)c3c(F)cccc3F)c2F)c(-c2ccnc(N)n2)s1 | enzyme activity | inhibitor | radiometric | 1 µM | remaining activity | 88%
C[C@@H]1CCN(c2nccc(-c3cnn4ncccc34)n2)C1 | binding |  |  | 1 µM | remaining binding | 99%
CC(C)(C)c1nc2c(s1)c1nc(N)ncc1c1ccc(NS(=O)(=O)c3c(F)cccc3F)c(F)c12 | enzyme activity | inhibitor | radiometric | 1 µM | remaining activity | 84%
O=C(Nc1cnn(-c2csc(C(=O)NC3COC3)c2)c1)Nc1ccccc1Cl | enzyme activity | inhibitor |  | 5 µM | remaining activity | 87%
c1cnn2ncc(-c3ccnc(N4CCC45COC5)n3)c2c1 | binding |  |  | 1 µM | remaining binding | 97%
Nc1ncnc2occ(-c3ccc(NC(=O)Nc4cc(C(F)(F)F)ccc4F)cc3)c12 | cell-free assay | inhibitor |  | 20 µM | remaining signal | 75%
Cc1ccc(C(=O)Nc2ccc(CN3CCN(C)CC3)c(C(F)(F)F)c2)cc1C#Cc1cnc2cccnn12 | enzyme activity | inhibitor |  | 23.5 nM | remaining activity | 84%
